{"data": "Experimental data from different studies", "ADRB2": "Beta-2 adrenergic receptor (ADRB2, Homo sapiens, UniProt P07550)", "HDAC10": "Polyamine deacetylase HDAC10 (HDAC10, Homo sapiens, UniProt Q969S8)", "CNR2": "Cannabinoid receptor 2 (CNR2, Homo sapiens, UniProt P34972)", "MMP2": "72 kDa type IV collagenase (MMP2, Homo sapiens, UniProt P08253)", "SLC22A2": "Solute carrier family 22 member 2 (SLC22A2, Homo sapiens, UniProt O15244)", "note": "Compare with care: the assays were run in different laboratories."}
{"SMILES": "COc1cc(N)c(Cl)cc1C(=O)CCC1CCN(CCNS(C)(=O)=O)CC1", "target": "ADRB2", "assay": "ligand displacement, radioligand", "conditions": "cell membranes", "IC50": "62.6 µM"}
{"SMILES": "O=C(CCCCCCNC(=O)c1cnc(N(c2ccccc2)c2ccccc2Cl)nc1)NO", "target": "HDAC10", "assay": "enzyme activity, inhibitor, fluorescence", "IC50": "2.52 µM"}
{"SMILES": "Cc1c(C(=O)N[C@@H]2CCCC[C@@H]2O)nc(-c2ccc(Cl)cc2Cl)n1-c1ccc(OS(=O)(=O)CCC(F)(F)F)cc1 (single isomer, unassigned)", "target": "CNR2", "assay": "GTPγS binding, antagonist", "conditions": "cell membranes", "IC50": "0.44 µM"}
{"SMILES": "Cc1noc(-c2cc3cc(-c4nc(C(=O)NCc5ccncc5)[nH]c4C)ccc3[nH]2)n1", "target": "MMP2", "assay": "enzyme activity, inhibitor", "IC50": "> 20 µM"}
{"SMILES": "CN/C(=N/CCSCc1nc[nH]c1C)NC#N", "target": "SLC22A2", "assay": "transporter uptake, inhibitor", "test system": "MDCK-II", "IC50": "17 µM"}
{"SMILES": "COc1ccc2nc(/N=C3/NC(=O)C(=Cc4ccccc4)S3)sc2c1", "target": "Aldo-keto reductase family 1 member B1 (Akr1b1, Rattus norvegicus, UniProt P07943)", "assay": "enzyme activity, inhibitor, absorbance", "conditions": "pH 6.2", "IC50": "> 50 µM"}
{"SMILES": "CN(C(=O)n1cnc(-c2ccc[n+]([O-])c2)c1)C1CCCCC1", "target": "SLC22A2", "assay": "transporter uptake, inhibitor", "test system": "MDCK-II", "IC50": "> 33.3 µM"}
{"SMILES": "CN1[C@@H]2CC[C@H]1C[C@@H](OC(=O)c1c[nH]c3ccccc13)C2", "target": "ADRB2", "assay": "ligand displacement, radioligand", "conditions": "cell membranes", "IC50": "37.7 µM"}
{"SMILES": "Cn1nc(C(=O)NCc2ccc(C(=O)O)cc2)cc1-c1ccc2[nH]c(-c3cccnc3)cc2c1", "target": "MMP2", "assay": "enzyme activity, inhibitor", "IC50": "> 20 µM"}
{"SMILES": "O=[N+]([O-])C1=Cc2cc(C#Cc3ccc(F)cc3)ccc2OC1C(F)(F)F (stereo not shown)", "target": "P2Y purinoceptor 6 (P2RY6, Homo sapiens, UniProt Q15077)", "assay": "calcium signal, antagonist, fluorescence", "IC50": "4.4 µM"}
{"SMILES": "O=C(OCc1ccccc1)c1ccc(O)cc1", "target": "Histone-lysine N-methyltransferase SETD7 (SETD7, Homo sapiens, UniProt Q8WTS6)", "assay": "enzyme activity, inhibitor", "IC50": "> 333 µM"}
{"SMILES": "CC(C)(C)n1nc(-c2ccc3nc(OC4CC4)ccc3c2)c(C(N)=O)c1N", "target": "Casein kinase I isoform alpha (CSNK1A1, Homo sapiens, UniProt P48729)", "assay": "cell-free assay, inhibitor", "IC50": "> 10 µM"}
{"SMILES": "CCOCc1nc(O)c(-c2nnc(Cc3ccc(Cl)cn3)o2)c(O)c1-c1c(OC)cccc1OC", "target": "ADRB2", "assay": "ligand displacement, radioligand", "IC50": "> 30 µM"}
{"SMILES": "COc1cc(O)c(CC=C(C)C)c2c1C(=O)CC(c1ccc(O)cc1)O2 (stereo not shown)", "target": "Cytochrome P450 1B1 (CYP1B1, Homo sapiens, UniProt Q16678)", "assay": "enzyme activity, inhibitor, fluorescence", "conditions": "15 min, pH 7.4", "IC50": "0.48 µM"}
{"SMILES": "CCCC[C@H](NC(=O)C1CN(C)C1)c1ncc(-c2cc3ccccc3nc2OC)[nH]1", "target": "HDAC10", "assay": "enzyme activity, inhibitor", "IC50": "0.075 µM"}
{"SMILES": "Cc1c(C(=O)Nc2ccc(C(F)(F)F)cn2)nc(-c2ccc(Cl)cc2Cl)n1-c1ccc(OS(=O)(=O)CCC(F)(F)F)cc1", "target": "CNR2", "assay": "GTPγS binding, antagonist", "conditions": "cell membranes", "IC50": "0.133 µM"}
{"SMILES": "CN(C)CCN(C(=O)c1ccc(Cl)s1)c1nc2ccccc2s1", "target": "Short transient receptor potential channel 6 (Trpc6, Mus musculus, UniProt Q61143)", "assay": "calcium signal, fluorescence", "IC50": "15.1 µM"}
{"SMILES": "CCC1(c2ccc(C)cc2)C(=O)N(C(=O)OC(C)C)N1C(=O)OC(C)C (stereo not shown)", "target": "Monoacylglycerol lipase ABHD6 (Abhd6, Mus musculus, UniProt Q8R2Y0)", "assay": "enzyme activity, inhibitor", "IC50": "3 µM"}
{"SMILES": "Cc1noc(-c2cc3cc(-c4nc(C(=O)NCc5ccccn5)[nH]c4C)ccc3[nH]2)n1", "target": "MMP2", "assay": "enzyme activity, inhibitor", "IC50": "> 20 µM"}
